Reference: article PMC7496893 (Clinical Pharmacology in Drug Development, 2019)
“Also recorded” adds a separate entry of the source. Read-outs that look alike come from different tables or passages of the source. Marks after values point to notes of the source that are not given here.

Columns and labels:
P-glycoprotein = details: verapamil (P-glycoprotein inhibitor); cited from earlier work
rheumatoid arthritis = details: daily doses of 100 mg and 150 mg; cited from earlier work
Safety assessment = assay type: in vivo, human (Japanese subjects); details: for tolerability: non-RA subjects with normal, mild or moderate hepatic impairment, single oral dose
Procedure, shortened: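 The safety set was every subject dosed with one 150 mg tablet after an overnight fast, assessed throughout the study. TEAEs were events that started or worsened after dosing, coded with Japanese MedDRA J16.0. Assessments also covered vital signs, ECG, hematology, biochemistry, urinalysis and liver tests: ALP, ALT, γ-GTP, total bilirubin and AST.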

[1] = cited from earlier work
[2] = assay type: in vivo, human (Japanese subjects); details: for CL/F: single oral 150 mg, mean (SD)
Procedure, shortened: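 Open-label parallel-group study with planned 8 per group: normal, Child-Pugh A (5–6 points) or B (7–9 points). Subjects took one 150 mg tablet with 150 mL water after an overnight fast. Blood was drawn predose, at 15 min, every 30 min to 2 h, then at 3–72 h. Plasma parent was measured by validated LC-MS/MS (LLOQ 0.25 ng/mL, linear 0.25–500 ng/mL). GMR and 90% CI came from a mixed model with hepatic group as a fixed effect.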

[3] = test system: organic anion transporting polypeptide 1B1; details: peficitinib with rosuvastatin; cited from earlier work

Compound: NC(=O)c1cnc2[nH]ccc2c1N[C@@H]1[C@@H]2CC3C[C@H]1C[C@@](O)(C3)C2 [Peficitinib]
- exposure in combination with verapamil (P-glycoprotein): increased exposure
- efficacy and tolerability in RA patients (rheumatoid arthritis): effective and well tolerated
- changes from baseline in vital signs, ECG, or clinical laboratory parameters (Safety assessment; all subjects): no clinically significant changes; also recorded: no clinically meaningful changes
- deaths (Safety assessment; all subjects): no deaths
- serious TEAEs (Safety assessment; all subjects): no serious TEAEs
- withdrawal from the study due to a TEAE (Safety assessment; all subjects): no TEAEs leading to withdrawal; also recorded: no subjects withdrew
- number of TEAEs considered related to peficitinib (Safety assessment; all subjects (N = 24)): Four
- Back pain (Safety assessment; mild impairment (n = 8)): 0 n (%)
- Blood urine present (Safety assessment; mild impairment (n = 8)): 1 (12.5) n (%)
- Diarrhea (Safety assessment; mild impairment (n = 8)): 1 (12.5) n (%)
- Hypotension (Safety assessment; mild impairment (n = 8)): 0 n (%)
- Nausea (Safety assessment; mild impairment (n = 8)): 0 n (%)
- TEAEs, Overall (Safety assessment; mild impairment (n = 8)): 1 (12.5) ^b n (%)
- Back pain (Safety assessment; moderate impairment (n = 8)): 0 n (%)
- Blood urine present (Safety assessment; moderate impairment (n = 8)): 0 n (%)
- Diarrhea (Safety assessment; moderate impairment (n = 8)): 0 n (%)
- Hypotension (Safety assessment; moderate impairment (n = 8)): 1 (12.5) n (%)
- Nausea (Safety assessment; moderate impairment (n = 8)): 0 n (%)
- TEAEs, Overall (Safety assessment; moderate impairment (n = 8)): 1 (12.5) n (%)
- tolerability (Safety assessment): well tolerated
- tolerability (Safety assessment; listed as peficitinib): generally well tolerated
- Back pain (Safety assessment; normal function (n = 8)): 1 (12.5) n (%)
- Blood urine present (Safety assessment; normal function (n = 8)): 0 n (%)
- Diarrhea (Safety assessment; normal function (n = 8)): 0 n (%)
- Hypotension (Safety assessment; normal function (n = 8)): 0 n (%)
- Nausea (Safety assessment; normal function (n = 8)): 1 (12.5) n (%)
- TEAEs, Overall (Safety assessment; normal function (n = 8), single oral 150 mg): 1 (12.5) ^a n (%)
- Back pain (Safety assessment; total (N = 24)): 1 (4.2) n (%)
- Blood urine present (Safety assessment; total (N = 24)): 1 (4.2) n (%)
- Diarrhea (Safety assessment; total (N = 24)): 1 (4.2) n (%)
- Hypotension (Safety assessment; total (N = 24)): 1 (4.2) n (%)
- Nausea (Safety assessment; total (N = 24)): 1 (4.2) n (%)
- dose proportionality ([1]; multiple doses from 30 mg twice daily to 100 mg twice daily): Dose proportionality was shown
- plasma levels reached steady state ([1]; multiple dosing, healthy subjects): ≤ 3 days
- dose proportionality ([1]; single dose from 3 to 300 mg): Dose proportionality was shown
- GMR Impaired/Normal (90% CI), Cmax ([2]; mild hepatic impairment vs normal hepatic function): 1.04 (0.71, 1.53) %
- GMR Impaired/Normal (90% CI), Cmax ([2]; mild hepatic impairment vs normal hepatic function, listed as peficitinib): 1.04 (90% CI: 0.71, 1.53)
- increase in geometric mean Cmax ([2]; moderate hepatic impairment versus normal hepatic function): 82%
- GMR Impaired/Normal (90% CI), Cmax ([2]; moderate hepatic impairment vs normal hepatic function): 1.82 (1.24, 2.69) %
- GMR Impaired/Normal (90% CI), Cmax ([2]; moderate hepatic impairment vs normal hepatic function, listed as peficitinib): 1.82 (90% CI: 1.24, 2.69)
- exposure ([2]; moderately impaired vs normal hepatic function, in words): higher exposure
- CL/F ([2]; mild hepatic impairment): 121.3 (54.89) L/h
- CL/F ([2]; moderate hepatic impairment): 74.51 (32.28) L/h
- CL/F ([2]; normal hepatic function): 134.9 (25.77) L/h
- changes in the PK profile during coadministration [3]: did not demonstrate any clinically significant changes

Compound: CC(C)c1nc(N(C)S(C)(=O)=O)nc(-c2ccc(F)cc2)c1/C=C/[C@@H](O)C[C@@H](O)CC(=O)O [rosuvastatin, reference compound]
- changes in the PK profile during coadministration [3]: did not demonstrate any clinically significant changes
